Data as given in PubChem BioAssay AID492975 (The Scripps Research Institute Molecular Screening Center, 2010).
Active and inactive are the calls of the source.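 The calls were made as follows: active = inhibition above 50% of the malaria lysate aminopeptidase activity; inactive = inhibition of 50% or less.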

These compounds were tested against Aspartyl aminopeptidase (Plasmodium falciparum (isolate 3D7)) (UniProt Q8I2J3) (assay: PfM18AAP inhibition in parasite lysate, late-stage follow-up, cell lysate, fluorescence, malaria cell lysate, powder samples (AID 492975)). Conditions: P. falciparum lysate, H-Glu-NHMec fluorogenic substrate; at 5 µM; stronger effect = higher value.
Procedure, shortened: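 Test system: P. falciparum malaria cell lysate; Input: malaria cell lysate at 10 µg/mL final; Buffer or medium: 25 mM Tris-HCl buffer, pH 7.5; Also added: fluorogenic substrate H-Glu-NHMec at 50 µM final; Times: 10 min pre-incubation, 30 min reading; Measured by: fluorescence 370/460 nm, 1-min intervals; Control set: no-compound and no-lysate control wells.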

Sequence of Aspartyl aminopeptidase (Plasmodium falciparum (isolate 3D7)) (Q8I2J3 whole entry, looked up): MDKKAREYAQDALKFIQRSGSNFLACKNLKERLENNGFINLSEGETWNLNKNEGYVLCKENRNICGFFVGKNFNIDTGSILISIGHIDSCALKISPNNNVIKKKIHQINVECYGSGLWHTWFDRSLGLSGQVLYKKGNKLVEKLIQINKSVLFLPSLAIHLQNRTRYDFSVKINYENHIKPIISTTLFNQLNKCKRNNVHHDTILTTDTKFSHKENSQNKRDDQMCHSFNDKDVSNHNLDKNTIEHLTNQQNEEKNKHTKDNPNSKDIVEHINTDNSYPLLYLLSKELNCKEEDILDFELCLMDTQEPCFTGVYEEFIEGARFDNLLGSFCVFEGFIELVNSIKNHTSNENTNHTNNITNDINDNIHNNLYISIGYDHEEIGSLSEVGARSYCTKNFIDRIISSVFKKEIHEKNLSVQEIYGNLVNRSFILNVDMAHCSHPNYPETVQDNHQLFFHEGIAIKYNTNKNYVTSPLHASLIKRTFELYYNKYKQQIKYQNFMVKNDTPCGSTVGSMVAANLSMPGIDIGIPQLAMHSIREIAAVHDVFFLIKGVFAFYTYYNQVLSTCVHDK

SMILES	inhibition
CCc1ccccc1NC(=S)Nn1cnnc1	14% (inactive)
Cc1cc(C)cc(C(=O)n2cnnc2N)c1	11% (inactive)
COc1cc([N+](=O)[O-])ccc1NC(=O)Nn1cnnc1	0% (inactive)
Cc1ccc(Cl)cc1NC(=S)Nn1cnnc1	16% (inactive)
CC1(C)CC2(CC(c3ccccc3F)c3ccc(O)c(O)c3O2)NC(=S)N1 (stereo not given)	89%
CCC(C)c1ccc(O)c(N)c1 (stereo not given)	95%
O=c1c(O)c(-c2ccc(O)c(O)c2)oc2cc(O)cc(O)c12	80%
COc1cc(Br)cc(/C=N/c2ncn[nH]2)c1O	0% (inactive)
O=C(CSc1nn(-c2ccccc2)c(=S)s1)Nn1cnnc1	9% (inactive)
O=C(CSc1nc2ccccc2c(=O)[nH]1)c1ccc(O)c(O)c1	79%
O=c1c2c([N+](=O)[O-])cc([N+](=O)[O-])cc2sn1Cc1ccccc1	94%
O=C(O)CSc1ncn[nH]1	66%
Cc1cccc(NC(=S)Nn2cnnc2)c1C	12% (inactive)
Oc1ccc(-c2csc(-c3cccnc3)n2)cc1O	99%
Nc1nncn1C(=O)CCCOc1ccc(Cl)cc1Cl	3% (inactive)
COc1ccc(Cl)cc1NC(=O)Nn1cnnc1	21% (inactive)
CCOC(=O)C1=C(CS(=O)(=O)c2ccc(F)cc2)NC(=O)NC1c1ccc(O)c(O)c1 (stereo not given)	90%
CC1(C)CC(=O)c2c(oc3cc(O)c(O)cc23)C1	85%
Oc1cc(O)c2c(c1)O[C@H](c1ccc(O)c(O)c1)[C@H](O)C2	89%
COc1ccc(NC(=O)NNC(=O)CCc2ccc(O)c(O)c2)cc1OC	86%

SMILES	inhibition
Cc1cc(C)n2c(=S)[nH]nc2n1	74%
COc1ccc(C(=O)n2cnnc2N)cc1	12% (inactive)
COC(=O)CN(n1cnnc1)S(=O)(=O)c1ccc(C)cc1	6% (inactive)
O=C(Nc1ccc(Br)cc1Cl)Nn1cnnc1	28% (inactive)
Oc1ccc(/C=C/c2cc(O)cc(O)c2)cc1	66%
CC1=NNC(=O)/C1=C\c1cn(-c2ccccc2)nc1-c1ccc(F)cc1	68%
O=C(Nn1cnnc1)c1csc2ccccc12	5% (inactive)
CC(C)n1c(SCC(=O)Nc2nncs2)nnc1-c1ccco1	11% (inactive)
O=[N+]([O-])c1cc([N+](=O)[O-])c2cccnc2c1Oc1ccccc1O	85%
COc1ccc2nc(C)cc(SCC(=O)N/N=C/c3ccc(O)c(O)c3)c2c1	83%
NCCc1ccc(O)c(O)c1	70%
O=C(Nc1ccc(Cl)c(Cl)c1)Nn1cnnc1	84%
O=c1[nH]c(=S)[nH]c(O)c1/C=C1\C=c2ccccc2=N1	41% (inactive)
COc1cccc(-c2cc(C(=O)Nn3cnnc3)c3ccccc3n2)c1	0% (inactive)
Oc1ccc(-c2csc(-c3ccccc3)n2)cc1O	94%
O=C(Nn1cnnc1)c1ccccc1-c1ccccc1	10% (inactive)
Cc1ccc(-n2c(O)c(/C=N/n3cnnc3)c3ccccc3c2=O)cc1	12% (inactive)
COc1cccc2c(SCC(=O)N/N=C/c3ccc(O)c(O)c3)cc(C)nc12	80%
O=S(=O)(Nn1cnnc1)c1ccccc1	2% (inactive)
O=C(CSc1ncn[nH]1)Nc1nc(-c2ccccc2)ns1	12% (inactive)

SMILES	inhibition
O=C(CNC(=O)c1ccccc1)NCCc1ccc(O)c(O)c1	94%
Cc1c(Cl)cccc1NC(=O)Nn1cnnc1	10% (inactive)
CN1CCc2cccc3c2[C@@H]1Cc1ccc(O)c(O)c1-3	84%
Cc1ccc(NC(=S)Nn2cnnc2)c(C)c1	7% (inactive)
O=C(O)c1ccc(O)c(O)c1	94%
O=C(CSc1ncn[nH]1)OCN1C(=O)c2ccccc2C1=O	49% (inactive)
S=C(Nc1cc(Cl)ccc1Cl)Nn1cnnc1	20% (inactive)
O=c1[nH]c(CSc2ncn[nH]2)nc2ccccc12	15% (inactive)
Br/C(C=Nn1cnnc1)=C\c1ccccc1	14% (inactive)
CCN(CC)S(=O)(=O)c1ccc(C(=O)Nn2cnnc2)cc1	31% (inactive)
O=C(Nc1cccc(Cl)c1Cl)Nn1cnnc1	26% (inactive)
Cc1nc(-c2ccc(O)c(O)c2)cs1	95%
Cc1nc2ccccn2c1C(=O)NNC(=O)Nc1ccccc1	53%
O=C(O)c1cn[nH]c1-n1cnnn1	7% (inactive)
O=C(NC(=S)Nn1cnnc1)c1ccccc1Br	14% (inactive)
Cc1ccc([N+](=O)[O-])cc1-c1[nH]c(-c2ccc(O)c(O)c2)nc1-c1ccccc1	92%
OC(Cn1cnnc1)c1ccccc1 (stereo not given)	12% (inactive)
Cc1cc(=O)[nH]c(SCC(=O)c2ccc(O)c(O)c2)n1	61%
Oc1ccc(-c2cn3ccccc3n2)cc1O	94%
COC(=O)CN(n1cnnc1)S(=O)(=O)c1ccccc1	0% (inactive)
